Source: ChEMBL document CHEMBL4052675, “Synthesis, biological evaluation and molecular modeling of imidazo[1,2-a]pyridine derivatives as potent antitubulin agents” (Bioorg Med Chem, 2017)
Activity calls are given as the source filed them. No cut-off for these calls is given here.

Tests used:
HT-29 [1] = assay: Cytotoxicity against human HT-29 cells after 72 hrs by MTT assay; type: functional, cell-based; details: HT-29, 72 h
In short: (§1)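 Cells grown in MEM with 10% FBS; about 4×10^3 cells per well, preincubated 24 h at 37 °C in 5% CO₂, then exposed to compounds for 72 h. MTT at a […] added for 4 h at 37 °C. Formazan dissolved in DMSO; absorbance read at 492 nm against 630 nm reference. Three runs per line; IC50 reported as mean ± SD.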

NCI-H460 = assay: Cytotoxicity against human NCI-H460 cells after 72 hrs by MTT assay; type: functional, cell-based; details: NCI-H460, 72 h; in short: as §1
A549 = assay: Cytotoxicity against human A549 cells after 72 hrs by MTT assay; type: functional, cell-based; details: A549, 72 h; in short: as §1
MKN-45 = assay: Cytotoxicity against human MKN45 cells after 72 hrs by MTT assay; type: functional, cell-based; details: MKN-45, 72 h; in short: as §1
SMMC-7721 = assay: Cytotoxicity against human SMMC7721 cells after 72 hrs by MTT assay; type: functional, cell-based; details: SMMC-7721, 72 h; in short: as §1
HT-29 [2] = assay: Potency index, ratio of CA-4 IC50 to test compound IC50 for human HT-29 cells; type: functional
Homo sapiens [3] = species: Homo sapiens; assay: Inhibition of tubulin polymerization in human HT-29 cells assessed as abnormal microtubule network formation at 88 nM after 24 hrs by DAPI staining based immunofluorescence microscopic analysis; type: cell-based
In short: (§2)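 HT-29 seeded at 1×10^4 per well, grown 24 h, then treated 24 h; controls received medium. Fixed in 4% formaldehyde/PBS (30 min, −20 °C), permeabilized with 0.2% Triton X-100, and blocked with 5% BSA. Stained with anti-α-tubulin (1:100, overnight, 4 °C), then FITC anti-mouse secondary (1:100, 2 h, 37 °C). DAPI counterstain; imaged by fluorescence microscopy.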

Homo sapiens [4] = species: Homo sapiens; assay: Inhibition of tubulin polymerization in human HT-29 cells assessed as microtubule disruption by measuring scattered short microtubule fragment in cytoplasm at 88 nM after 24 hrs by DAPI staining based immunofluorescence microscopic analysis; type: cell-based; in short: as §2
HT-29 [5] = assay: Potency index, ratio of crolibulin IC50 to test compound IC50 for human HT-29 cells; type: functional
Homo sapiens [6] = species: Homo sapiens; assay: Inhibition of colchicine binding to tubulin (unknown origin) pretreated for 1 hr followed by colchicine addition by spectrofluorometric method
In short: (§3)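 Tubulin preincubated 1 h at 37 °C with test agent (0, 1.6, 5, 15 μM), then colchicine added to a final 5 μM. Fluorescence read at excitation 365 nm and emission 435 nm, with buffer blank subtracted. Value is F/F0 × 100%, where F0 is fluorescence of the colchicine–tubulin complex without competitor.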

Homo sapiens [7] = species: Homo sapiens; assay: Inhibition of colchicine binding to tubulin (unknown origin) up to 15 uM pretreated for 1 hr followed by colchicine addition by spectrofluorometric method; in short: as §3
Homo sapiens [8] = species: Homo sapiens; assay: Inhibition of tubulin polymerization in human HT-29 cells assessed as abnormal microtubule network formation at 20 nM after 24 hrs by DAPI staining based immunofluorescence microscopic analysis; type: cell-based; in short: as §2
Homo sapiens [9] = species: Homo sapiens; assay: Inhibition of tubulin polymerization in human HT-29 cells assessed as microtubule disruption by measuring scattered short microtubule fragment in cytoplasm at 20 nM after 24 hrs by DAPI staining based immunofluorescence microscopic analysis; type: cell-based; in short: as §2

Row | inhibition (Homo sapiens [6]) | SMILES | IC50 (HT-29 [1]) | IC50 (NCI-H460) | IC50 (A549) | IC50 (MKN-45) | IC50 (SMMC-7721) | Ratio IC50 (HT-29 [2]) | inhibition (Homo sapiens [3]) | inhibition (Homo sapiens [4]) | Ratio IC50 (HT-29 [5]) | inhibition (Homo sapiens [7]) | inhibition (Homo sapiens [8]) | inhibition (Homo sapiens [9])
1 |  | CNCc1cn2c(-c3c[nH]c4ccccc34)cc(-c3ccc(F)cc3Cl)c(C#N)c2n1 | 120 nM | 250 nM | 1040 nM | 2440 nM | 5660 nM |  |  |  |  |  |  | 
2 |  | N#Cc1c(-c2ccc(F)cc2F)cc(-c2c[nH]c3ccccc23)n2cc(CN3CCOCC3)nc12 | 2700 nM | 190 nM | 3330 nM | 7860 nM | 12800 nM |  |  |  |  |  |  | 
3 |  | COc1cc(-c2cc(-c3ccc(F)cc3F)n3c(CN4CCCC4)cnc3c2C#N)cc(OC)c1OC | 700 nM | 130 nM | 1200 nM | 11600 nM | 2930 nM |  |  |  |  |  |  | 
4 |  | CC(C)NCc1cn2c(-c3c[nH]c4ccccc34)cc(-c3ccc(F)cc3F)c(C#N)c2n1 | 80 nM | 180 nM | 1920 nM | 3340 nM | 6540 nM |  |  |  |  |  |  | 
5 |  | COc1ccc(-c2cc(-c3ccc(F)cc3)n3c(CN(C)C)cnc3c2C#N)c(OC)c1OC | 800 nM | 9330 nM | 670 nM | 6990 nM | 3020 nM |  |  |  |  |  |  | 
6 |  | CNCc1cnc2c(C#N)c(-c3ccc(OC)c(OC)c3OC)cc(-c3ccc(F)cc3F)n12 | 70 nM | 20 nM | 130 nM | 2700 nM | 1170 nM |  |  |  |  |  |  | 
7 |  | N#Cc1c(-c2ccc(F)cc2Cl)cc(-c2c[nH]c3ccccc23)n2cc(CNC3CCCCC3)nc12 | 20 nM | 80 nM | 2530 nM | 3680 nM | 4880 nM |  |  |  |  |  |  | 
8 |  | CCNCc1cnc2c(C#N)c(-c3ccc(OC)c(OC)c3OC)cc(-c3ccc(F)cc3F)n12 | 90 nM | 30 nM | 170 nM | 3520 nM | 1320 nM |  |  |  |  |  |  | 
9 |  | CNCc1cnc2c(C#N)c(-c3ccc(OC)c(OC)c3OC)cc(-c3ccc(F)cc3)n12 | 830 nM | 1880 nM | 710 nM | 3040 nM | 4420 nM |  |  |  |  |  |  | 
10 |  | COc1ccc(-c2cc(-c3ccc(F)cc3F)n3c(CN4CCC(C)CC4)cnc3c2C#N)c(OC)c1OC | 140 nM | 60 nM | 1460 nM | 1680 nM | 3480 nM |  |  |  |  |  |  | 
11 |  | CCN(CC)Cc1cnc2c(C#N)c(-c3cc(OC)c(OC)c(OC)c3)cc(-c3ccc(F)cc3F)n12 | 3510 nM | 760 nM | > 100000 nM | 40600 nM | > 100000 nM |  |  |  |  |  |  | 
12 |  | CNCc1cn2c(-c3c[nH]c4ccccc34)cc(-c3ccc(F)cc3F)c(C#N)c2n1 | 160 nM | 200 nM | 8900 nM | 18200 nM | 16200 nM |  |  |  |  |  |  | 
13 |  | CCN(CC)Cc1cn2c(-c3c[nH]c4ccccc34)cc(-c3ccc(F)cc3F)c(C#N)c2n1 | 20 nM | 110 nM | 80 nM | 3220 nM | 1920 nM |  |  |  |  |  |  | 
14 |  | COc1cc(-c2cc(-c3ccc(F)cc3F)n3c(CN(C)C)cnc3c2C#N)cc(OC)c1OC | 360 nM | 670 nM | 31000 nM | 14000 nM | 62500 nM |  |  |  |  |  |  | 
15 |  | COc1ccc(-c2cc(-c3ccc(F)cc3)n3c(CN4CCCC4)cnc3c2C#N)c(OC)c1OC | 1950 nM | 15600 nM | 1330 nM | 5840 nM | 5120 nM |  |  |  |  |  |  | 
16 |  | N#Cc1c(-c2ccc(F)cc2F)cc(-c2c[nH]c3ccccc23)n2cc(CNC3CC3)nc12 | 40 nM | 280 nM | 9660 nM | 3680 nM | 6800 nM |  |  |  |  |  |  | 
17 | Dose-dependent effect | N#Cc1c(-c2ccc(F)cc2F)cc(-c2c[nH]c3ccccc23)n2cc(CNC3CCCCC3)nc12 | 10 nM | 40 nM | 540 nM | 2400 nM | 5600 nM | 5 | Active | Active | 52 |  |  | 

Row | inhibition (Homo sapiens [6]) | SMILES | IC50 (HT-29 [1]) | IC50 (NCI-H460) | IC50 (A549) | IC50 (MKN-45) | IC50 (SMMC-7721) | Ratio IC50 (HT-29 [2]) | inhibition (Homo sapiens [3]) | inhibition (Homo sapiens [4]) | Ratio IC50 (HT-29 [5]) | inhibition (Homo sapiens [7]) | inhibition (Homo sapiens [8]) | inhibition (Homo sapiens [9])
18 |  | CC1CCN(Cc2cn3c(-c4c[nH]c5ccccc45)cc(-c4ccc(F)cc4F)c(C#N)c3n2)CC1 | 10 nM | 200 nM | 3640 nM | 2620 nM | 3550 nM |  |  |  |  |  |  | 
19 |  | N#Cc1c(-c2ccc(F)cc2F)cc(-c2c[nH]c3ccccc23)n2cc(CN3CCCC3)nc12 | 40 nM | 50 nM | 1030 nM | 480 nM | 5040 nM |  |  |  |  |  |  | 
20 |  | CC(=O)O[C@H]1C(=O)[C@@]2(C)[C@H]([C@H](OC(=O)c3ccccc3)[C@]3(O)C[C@H](OC(=O)[C@H](O)[C@@H](NC(=O)c4ccccc4)c4ccccc4)C(C)=C1C3(C)C)[C@]1(OC(C)=O)CO[C@@H]1C[C@@H]2O |  |  |  |  |  |  |  |  |  | inactive |  | 
21 |  | COc1ccc(-c2cc(-c3ccc(F)cc3)n3c(CN4CCOCC4)cnc3c2C#N)c(OC)c1OC | 1030 nM | 9750 nM | 3560 nM | 10500 nM | 4030 nM |  |  |  |  |  |  | 
22 |  | COc1ccc(-c2cc(-c3ccc(F)cc3F)n3c(CN4CCOCC4)cnc3c2C#N)c(OC)c1OC | 470 nM | 80 nM | 1150 nM | 2380 nM | 3200 nM |  |  |  |  |  |  | 
23 |  | COc1ccc(/C=C\c2cc(OC)c(OC)c(OC)c2)cc1O [COMBRETASTATIN A4] | 50 nM | 80 nM | 430 nM | 110 nM | 1920 nM |  |  |  |  | Active | Active | Active
24 |  | CN1CCN(Cc2cn3c(-c4c[nH]c5ccccc45)cc(-c4ccc(F)cc4F)c(C#N)c3n2)CC1 | 110 nM | 170 nM | 920 nM | 2710 nM | 3820 nM |  |  |  |  |  |  | 
25 |  | CCNCc1cnc2c(C#N)c(-c3ccc(OC)c(OC)c3OC)cc(-c3ccc(F)cc3)n12 | 910 nM | 4540 nM | 3240 nM | 7880 nM | 6020 nM |  |  |  |  |  |  | 
26 |  | CN(C)Cc1cn2c(-c3c[nH]c4ccccc34)cc(-c3ccc(F)cc3F)c(C#N)c2n1 | 60 nM | 190 nM | 1120 nM | 1340 nM | 5300 nM |  |  |  |  |  |  | 
27 |  | CCN(CC)Cc1cnc2c(C#N)c(-c3ccc(OC)c(OC)c3OC)cc(-c3ccc(F)cc3F)n12 | 210 nM | 60 nM | 1040 nM | 6790 nM | 1310 nM |  |  |  |  |  |  | 
28 |  | CCNCc1cn2c(-c3c[nH]c4ccccc34)cc(-c3ccc(F)cc3F)c(C#N)c2n1 | 50 nM | 150 nM | 920 nM | 2770 nM | 6120 nM |  |  |  |  |  |  | 
29 |  | COc1ccc(-c2cc(-c3ccc(F)cc3F)n3c(CN4CCCC4)cnc3c2C#N)c(OC)c1OC | 1340 nM | 60 nM | 800 nM | 7260 nM | 2380 nM |  |  |  |  |  |  | 
30 |  | CN1CCN(Cc2cn3c(-c4c[nH]c5ccccc45)cc(-c4ccc(F)cc4Cl)c(C#N)c3n2)CC1 | 140 nM | 220 nM | 1550 nM | 3620 nM | 7120 nM |  |  |  |  |  |  | 
31 |  | CCN(CC)Cc1cnc2c(C#N)c(-c3ccc(OC)c(OC)c3OC)cc(-c3ccc(F)cc3)n12 | 3010 nM | 3080 nM | 1970 nM | 23400 nM | 6910 nM |  |  |  |  |  |  | 
32 |  | COc1ccc(-c2cc(-c3ccc(F)cc3F)n3c(CN(C)C)cnc3c2C#N)c(OC)c1OC | 230 nM | 200 nM | 1980 nM | 9080 nM | 6480 nM |  |  |  |  |  |  | 
33 |  | COc1ccc(-c2cc(-c3ccc(F)cc3)n3c(CN4CCN(C)CC4)cnc3c2C#N)c(OC)c1OC | 2040 nM | 3890 nM | 12400 nM | 5480 nM | 24600 nM |  |  |  |  |  |  | 
